Assay results: ChEMBL document CHEMBL4689842, “EUbOPEN Chemogenomics Library wave 1” (2021)

Tested on: HEK-293T
Experiment: Multiplex assay against HEK293T;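 for Population Tubulin-Different-Phenotype (%): share of the cells with healthy nuclei that show this phenotype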
Format: toxicity, cell-based
Settings: human
Outline: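 Cells were classed with CellPathfinder machine-learning gating, first as Hoechst high-intensity objects or normal cells, then (normal cells) as healthy, pyknosed or fragmented nuclei, and finally (pyknosed cells) as mitotic or apoptotic. Staining of live cells at seeding used Hoechst33342, BioTracker Green Microtubule Cytoskeleton Dye, MitoTracker Red and Annexin V Alexa Fluor 680, with imaging on a CQ1 microscope at 37°C and 5% CO2 after compound addition. Tubulin, mitochondrial-mass and membrane-permeability phenotypes are per cents of healthy-nucleus cells.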

[1] = 12 h, 1 µM, compound concentration 1 uM, replicate 1
[2] = 12 h, 1 µM, compound concentration 1 uM, replicate 2
[3] = 12 h, 10 µM, compound concentration 10 uM, replicate 1
[4] = 12 h, 10 µM, compound concentration 10 uM, replicate 2
[5] = 24 h, 1 µM, compound concentration 1 uM, replicate 1
[6] = 24 h, 1 µM, compound concentration 1 uM, replicate 2
[7] = 24 h, 10 µM, compound concentration 10 uM, replicate 1
[8] = 24 h, 10 µM, compound concentration 10 uM, replicate 2
[9] = 48 h, 1 µM, compound concentration 1 uM, replicate 1
[10] = 48 h, 1 µM, compound concentration 1 uM, replicate 2
[11] = 48 h, 10 µM, compound concentration 10 uM, replicate 1
[12] = 48 h, 10 µM, compound concentration 10 uM, replicate 2

CCc1cccc(CC)c1NC(=O)c1nn(C)c2c1CCc1cnc(Nc3ccc(C(=O)NC4CCN(C)CC4)cc3OC(F)(F)F)nc1-2
Population Apoptotic (%) [1]: 66% | Population Fragmented Nuclei (%) [1]: 8% | Population Healthy Nuclei (%) [1]: 46% | Population Hoechst High Intensity Objects (%) [1]: 11% | Population Membrane Permeable-Phenotype (%) [1]: 3% | Population Mitochondria Different-Phenotype (%) [1]: 93% | Population Mitotic Cells (%) [1]: 33% | Population Normal (%) [1]: 88% | Population Pyknosed Nuclei (%) [1]: 45% | Population Tubulin-Different-Phenotype (%) [1]: 68% | Total Cell Count [1]: 312 | Population Apoptotic (%) [2]: 28% | Population Fragmented Nuclei (%) [2]: 4% | Population Healthy Nuclei (%) [2]: 39% | Population Hoechst High Intensity Objects (%) [2]: 4% | Population Membrane Permeable-Phenotype (%) [2]: 2% | Population Mitochondria Different-Phenotype (%) [2]: 57% | Population Mitotic Cells (%) [2]: 71% | Population Normal (%) [2]: 95% | Population Pyknosed Nuclei (%) [2]: 56% | Population Tubulin-Different-Phenotype (%) [2]: 62% | Total Cell Count [2]: 251 | Population Apoptotic (%) [3]: 80% | Population Fragmented Nuclei (%) [3]: 11% | Population Healthy Nuclei (%) [3]: 31% | Population Hoechst High Intensity Objects (%) [3]: 11% | Population Membrane Permeable-Phenotype (%) [3]: 0% | Population Mitochondria Different-Phenotype (%) [3]: 98% | Population Mitotic Cells (%) [3]: 19% | Population Normal (%) [3]: 88% | Population Pyknosed Nuclei (%) [3]: 57% | Population Tubulin-Different-Phenotype (%) [3]: 98% | Total Cell Count [3]: 300 | Population Apoptotic (%) [4]: 73% | Population Fragmented Nuclei (%) [4]: 4% | Population Healthy Nuclei (%) [4]: 16% | Population Hoechst High Intensity Objects (%) [4]: 7% | Population Membrane Permeable-Phenotype (%) [4]: 4% | Population Mitochondria Different-Phenotype (%) [4]: 86% | Population Mitotic Cells (%) [4]: 26% | Population Normal (%) [4]: 92% | Population Pyknosed Nuclei (%) [4]: 78% | Population Tubulin-Different-Phenotype (%) [4]: 86% | Total Cell Count [4]: 152 | Population Apoptotic (%) [5]: 63% | Population Fragmented Nuclei (%) [5]: 10% | Population Healthy Nuclei (%) [5]: 53% | Population Hoechst High Intensity Objects (%) [5]: 10% | Population Membrane Permeable-Phenotype (%) [5]: 1% | Population Mitochondria Different-Phenotype (%) [5]: 84% | Population Mitotic Cells (%) [5]: 36% | Population Normal (%) [5]: 89% | Population Pyknosed Nuclei (%) [5]: 36% | Population Tubulin-Different-Phenotype (%) [5]: 56% | Total Cell Count [5]: 342 | Population Apoptotic (%) [6]: 25% | Population Fragmented Nuclei (%) [6]: 2% | Population Healthy Nuclei (%) [6]: 59% | Population Hoechst High Intensity Objects (%) [6]: 4% | Population Membrane Permeable-Phenotype (%) [6]: 3% | Population Mitochondria Different-Phenotype (%) [6]: 52% | Population Mitotic Cells (%) [6]: 74% | Population Normal (%) [6]: 95% | Population Pyknosed Nuclei (%) [6]: 38% | Population Tubulin-Different-Phenotype (%) [6]: 55% | Total Cell Count [6]: 287 | Population Apoptotic (%) [7]: 74% | Population Fragmented Nuclei (%) [7]: 12% | Population Healthy Nuclei (%) [7]: 42% | Population Hoechst High Intensity Objects (%) [7]: 10% | Population Membrane Permeable-Phenotype (%) [7]: 4% | Population Mitochondria Different-Phenotype (%) [7]: 98% | Population Mitotic Cells (%) [7]: 25% | Population Normal (%) [7]: 89% | Population Pyknosed Nuclei (%) [7]: 45% | Population Tubulin-Different-Phenotype (%) [7]: 98% | Total Cell Count [7]: 342 | Population Apoptotic (%) [8]: 93% | Population Fragmented Nuclei (%) [8]: 6% | Population Healthy Nuclei (%) [8]: 32% | Population Hoechst High Intensity Objects (%) [8]: 5% | Population Membrane Permeable-Phenotype (%) [8]: 0% | Population Mitochondria Different-Phenotype (%) [8]: 93% | Population Mitotic Cells (%) [8]: 6% | Population Normal (%) [8]: 94% | Population Pyknosed Nuclei (%) [8]: 61% | Population Tubulin-Different-Phenotype (%) [8]: 91% | Total Cell Count [8]: 158 | Population Apoptotic (%) [9]: 43% | Population Fragmented Nuclei (%) [9]: 14% | Population Healthy Nuclei (%) [9]: 59% | Population Hoechst High Intensity Objects (%) [9]: 12% | Population Membrane Permeable-Phenotype (%) [9]: 0% | Population Mitochondria Different-Phenotype (%) [9]: 57% | Population Mitotic Cells (%) [9]: 56% | Population Normal (%) [9]: 87% | Population Pyknosed Nuclei (%) [9]: 26% | Population Tubulin-Different-Phenotype (%) [9]: 46% | Total Cell Count [9]: 417 | Population Apoptotic (%) [10]: 27% | Population Fragmented Nuclei (%) [10]: 7% | Population Healthy Nuclei (%) [10]: 69% | Population Hoechst High Intensity Objects (%) [10]: 3% | Population Membrane Permeable-Phenotype (%) [10]: 2% | Population Mitochondria Different-Phenotype (%) [10]: 32% | Population Mitotic Cells (%) [10]: 72% | Population Normal (%) [10]: 96% | Population Pyknosed Nuclei (%) [10]: 23% | Population Tubulin-Different-Phenotype (%) [10]: 43% | Total Cell Count [10]: 410 | Population Apoptotic (%) [11]: 84% | Population Fragmented Nuclei (%) [11]: 14% | Population Healthy Nuclei (%) [11]: 52% | Population Membrane Permeable-Phenotype (%) [11]: 3% | Population Mitochondria Different-Phenotype (%) [11]: 94% | Population Mitotic Cells (%) [11]: 15% | Population Pyknosed Nuclei (%) [11]: 32% | Population Tubulin-Different-Phenotype (%) [11]: 88% | Total Cell Count [11]: 339 | Population Apoptotic (%) [12]: 91% | Population Fragmented Nuclei (%) [12]: 8% | Population Healthy Nuclei (%) [12]: 38% | Population Hoechst High Intensity Objects (%) [12]: 13% | Population Membrane Permeable-Phenotype (%) [12]: 6% | Population Mitochondria Different-Phenotype (%) [12]: 93% | Population Mitotic Cells (%) [12]: 8% | Population Normal (%) [12]: 86% | Population Pyknosed Nuclei (%) [12]: 52% | Population Tubulin-Different-Phenotype (%) [12]: 86% | Total Cell Count [12]: 173
